Hits are enriched below; roughly 3.7% of the tested compounds scored in any of these assays.
KCNQ1 act – potentiators or activators of human KCNQ1 potassium channel | P51787 | CHO-K1 KCNQ1, thallium flux FluxOR fluorescence; active compounds read high | B-score at 10 µM | 0.35% of 310,000 active | AID 2648;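 active means fluorescence ratio B-score, a plate-corrected score, at least three library SD, with initial intensity B-score within 5 SD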
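Doses: Single concentration per compound, DMSO matched to controls | Test system: KCNQ1-transfected CHO-K1 cells | Timing: 90 min dye loading and 20 min compound exposure, both at room temperature | Measured by: Kinetic FluxOR thallium fluorescence, 10-s 1-Hz baseline, 110-s post-stimulus read | Medium: Assay buffer with matched DMSO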
KCNQ1 block – inhibitors of human KCNQ1 potassium channel; CHO-K1 KCNQ1, FluxOR thallium flux fluorescence; active compounds read high; P51787; B-score at 10 µM; AID 2642; 1.3% of 310,000 active;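 active means compounds whose thallium flux B-score, printed positive for inhibition, exceeds three library SD while starting fluorescence stays within three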;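 further: channel opened by potassium depolarization with thallium stimulus after 20 min compound exposure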
Kir21 inh – blocks the mouse Kir2.1 inward-rectifier potassium channel. P35561. HEK293-Kir2.1, FluxOR thallium flux fluorescence; active compounds read low. B-score at 10 µM. 0.85% of 310,000 active. AID 1672;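 active means fluorescence ratio B-score at or below minus 3 SD of library scores, with starting-brightness B-score within 2 SD, cut at about -4.2 in these data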;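 further: channel flux triggered by added potassium and thallium sulfate stimulus; B-score of peak minus minimum fluorescence over baseline after thallium stimulus; more negative B-score means stronger Kir2.1 block with less thallium influx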
KCNK9 block – human KCNK9 channel inhibition. Q9NPC2. HEK293 KCNK9, FluxOR thallium flux fluorescence; active compounds read low. B-score at 10 µM. 1.2% of 310,000 active. AID 488922;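 active means ratio B-score over 3 SD below the library mean, with starting fluorescence within 5 SD of its mean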;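 further: negative B-score means less thallium flux so channel inhibition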
hERG protect – compounds protecting human hERG from proarrhythmic drug block | CHO-hERG, FluxOR thallium flux, dofetilide IC70 present | Q12809 | activation (rescue from dofetilide block), less the hit threshold, % at 10 µM | 0.51% of 310,000 active;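 active means activation above the mean of controls blocked by dofetilide plus 5 SD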;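 further: thallium influx through hERG after potassium depolarization seen as dye fluorescence rise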
KCNK3 block – human KCNK3 channel inhibition, primary screen | B-score at 10 µM | O14649 | CHO-KCNK3 thallium flux, FluxOR fluorescence; active compounds read low | 0.84% of 340,000 active;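 active means B-score under library mean minus 4 SD, starting fluorescence ratio at most library mean plus 5 SD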;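 further: more negative B-score means stronger inhibition of thallium flux through KCNK3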
Target sequence (O14649 whole entry, looked up): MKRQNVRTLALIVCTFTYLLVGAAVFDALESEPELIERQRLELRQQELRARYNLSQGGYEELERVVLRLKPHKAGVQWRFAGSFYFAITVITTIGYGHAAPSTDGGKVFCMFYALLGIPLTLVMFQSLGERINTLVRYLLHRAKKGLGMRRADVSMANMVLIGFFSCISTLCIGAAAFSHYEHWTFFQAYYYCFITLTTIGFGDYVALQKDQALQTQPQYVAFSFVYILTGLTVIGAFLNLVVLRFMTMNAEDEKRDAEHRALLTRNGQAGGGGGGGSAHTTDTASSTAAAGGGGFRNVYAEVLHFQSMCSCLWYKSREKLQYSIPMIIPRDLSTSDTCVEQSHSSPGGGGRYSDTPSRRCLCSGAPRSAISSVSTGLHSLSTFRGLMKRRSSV
KCNK9 inh conf – confirmation of human KCNK9 potassium channel inhibitors; shares compounds with KCNK9 block; AID 492992; HEK293 KCNK9 cells, FluxOR thallium flux fluorescence; 43% of 4,900 active; inhibition, % at 10 µM;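 active means thallium signal inhibited by more than 5 SD of the compound-free buffer control wells, on both duplicate plates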;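 further: 0% = assay buffer control wells without compound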
Kir21 sel – mouse Kir2.1 off-target activity of KCNK9 modulators | shares compounds with KCNK9 block | Kir2.1 cells, FluxOR thallium flux fluorescence | inhibition, % at 10 µM | 4% of 4,900 active | AID 492993;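 active means thallium signal drop more than 5 SD beyond the mean of the no-compound control wells, seen in both duplicate plates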;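 further: signal is fluorescence rise after thallium addition divided by baseline fluorescence; plate controls were assay buffer only for no effect and full block by chlorpromazine control for full effect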
HEK293 Tl ctr – second check of KCNK9 modulator effects in non-induced HEK293 cells | shares compounds with KCNK9 block | FluxOR thallium flux | inhibition, % at 10 µM | 40% of 4,900 active | AID 492997;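 active means thallium signal drop beyond 5 SD of the untreated control mean, on both duplicate plates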;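 further: plate controls were buffer only IC0 wells for no effect and SID17386958 at its maximal inhibitory level for full effect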
* = called active by the depositor; i = inactive; . = not tested or not shown.

SMILES	KCNQ1 act	KCNQ1 block	Kir21 inh	KCNK9 block	hERG protect	KCNK3 block	KCNK9 inh conf	Kir21 sel	HEK293 Tl ctr
COc1ccc(CNC(=O)C[C@H]2C(=O)N(c3ccccc3)C[C@@H]2Cc2ccccc2)cc1	i	i	-1.07	-9.91*	-5.0	i	59.5%*	i	i
COC(=O)c1ccccc1NC(=S)NC(=O)c1ccc2c(c1)OCO2	i	i	-1.09	i	-8.5	i	.	.	.
CC(=O)Nc1sc(C)c(C)c1C(=O)OCC(=O)NC(C)c1ccccc1 (stereo not drawn)	.	.	.	.	.	i	.	.	.
Cc1cccc(-n2ncc3c(N)ncnc32)c1	i	i	1.24	i	-4.2	i	.	.	.
CC(=O)c1ccc(S(=O)(=O)N(C)CCCC(=O)N2CCN(c3ncccn3)CC2)cc1	.	.	.	.	.	i	.	.	.
C(=C\c1ccccc1)/CN1CCN(Cc2nc(Cc3ccccc3)no2)CC1	i	i	-0.13	i	-10.3	i	i	i	i
COc1cc(/C=N/N2C(=O)c3ccccc3NC2(C)c2cccc([N+](=O)[O-])c2)cc(Br)c1O (stereo not drawn)	i	i	1.52	-13.8*	-16.3	i	56.5%*	i	46.0%*
CC(C)c1nc(C(=O)N2CCCC(N3CCN(c4cccc(Cl)c4)CC3)C2)cs1 (stereo not drawn)	i	i	-0.65	i	-7.1	i	i	i	i
COc1ccc(/C=C(\C#N)C(=O)NCCc2ccccc2)cc1OCc1ccccc1	i	i	0.6	i	-18.6	i	i	i	i
CC1=CC(c2ccc(Cl)cc2)n2nc(NC(=O)CCC(=O)O)nc2N1 (stereo not drawn)	i	i	0.43	i	-13.2	i	.	.	.
CCOCCCNC(=S)N1CCCN(c2nc3cc(C)ccc3cc2C#N)CC1	i	i	-1.39	i	-12.4	i	i	i	i
CC(C)c1ccc(C(=O)N(c2ccccn2)C(C)c2ccco2)cc1 (stereo not drawn)	i	i	-0.39	i	-7.1	i	.	.	.
COc1cccc(NC(=O)CSc2nc3c(sc4ccccc43)c(=O)n2CCN(C)C)c1	i	i	-0.65	i	-15.1	i	.	.	.
COc1ccc(N(C)S(=O)(=O)c2cccc(C(=O)N3CCN(c4cccc(C)c4C)CC3)c2)cc1	.	.	.	.	.	i	.	.	.
O=C(Cc1ccc(Br)cc1)N1CCN(c2ccccc2)CC1	i	i	1.11	i	-10.3	i	.	.	.
CCOC(=O)c1cccc(N/C=C/C(=O)c2ccc(OC)c(OC)c2)c1	i	i	1.03	-16.4*	4.3	i	76.0%*	i	38.5%*
CC(C)CS(=O)(=O)C1=NN2C(=N)/C(=C\c3ccc(OC(=O)c4ccco4)cc3)C(=O)N=C2S1	i	i	-3.01	i	-30.4	i	i	i	i
COc1cccc(CNC(=O)CN2C(=O)COc3ccc(S(=O)(=O)N4CCCCC4)cc32)c1	i	i	-1.22	i	-7.7	i	.	.	.
Cc1nc2ccc(NC(=O)c3ccc([N+](=O)[O-])cc3)cc2[nH]1	i	i	0.34	i	-6.5	i	.	.	.
Cn1c2ccccc2c(=O)c2cc(C#Cc3cccc(N)c3)ccc21	.	.	.	.	.	i	.	.	.
Cc1ccc(C)c(OCC(=O)Nc2ccccc2C(=O)N2CCOCC2)c1	i	i	-1.69	i	-17.7	i	.	.	.
CCOc1ccc(CCNC(=O)C2CCCN(c3ncnc4c3nc3n4CCCCC3)C2)cc1 (stereo not drawn)	i	i	-1.3	i	-14.9	i	.	.	.
CCC1CCCCN1CCCNC(=O)C1CCN(Cc2nc(-c3ccc(Cl)cc3)oc2C)CC1 (stereo not drawn)	i	i	-1.17	i	-8.8	i	.	.	.
CCOc1ccc(OCC(O)CN2CCc3ccccc3C2)cc1 (stereo not drawn)	i	i	-1.6	i	-2.8	i	.	.	.
COc1cccc(Nc2nc(-c3cccc(N4C(=O)c5ccccc5C4=O)c3)cs2)c1	i	i	-1.26	i	-7.3	i	i	i	i
SMILES	KCNQ1 act	KCNQ1 block	Kir21 inh	KCNK9 block	hERG protect	KCNK3 block	KCNK9 inh conf	Kir21 sel	HEK293 Tl ctr
Cc1ccc(N=C(NOCc2ccc(Cl)cc2Cl)c2nonc2N)c(C)c1	i	i	0.26	-16.1*	-2.7	i	77.0%*	i	45.5%*
CCn1nc(C)c(/C=N/NC(=O)c2ccc3c(c2)c(C)c(C)n3Cc2ccccc2)c1C	i	i	0.04	-15*	-1.4	i	54.5%*	i	28.5%*
O=[N+]([O-])c1ccc(N2CCCCCC2)c([N+](=O)[O-])c1	i	i	-0.89	i	-15.8	i	.	.	.
CCCCCCOc1ccc(/C(C)=N/NC2=NCCN2)cc1[N+](=O)[O-]	i	i	0.81	i	-20.7	i	.	.	.
CCOC(=O)c1c(-c2ccccc2)csc1NC(=O)c1nn(CC)cc1Br	i	i	1.62	i	-9.6	i	.	.	.
CCCSc1nc2ccsc2c(=O)n1CC	i	i	-0.05	i	-9.8	i	.	.	.
O=C(COc1cc(O)c2c(=O)cc(-c3ccccc3)oc2c1)c1ccccc1	i	i	-0.58	-8.73*	-7.5	i	44.0%*	i	30.5%*
COc1cccc(C(N)=O)c1	i	i	-0.3	i	-2.1	i	.	.	.
Cc1ccc(S(=O)(=O)N(C)C)cc1NC(=O)COC(=O)Cc1ccccc1F	i	i	2.2	i	-11.2	i	.	.	.
CCn1c(SCC(=O)NC2CCCCC2)nnc1-c1cc2cccc(OC)c2o1	i	i	-1.17	i	-9.4	i	i	i	i
O=C1c2ccccc2C(=O)N1Cc1nc(-c2ccccc2)no1	i	i	-0.39	i	-8.1	i	i	i	i
N#Cc1c(SCc2ccc(Cl)cc2)sc(C(=O)c2ccccc2)c1N	i	i	1.81	-11.2*	-6.0	i	25.5%*	i	33.5%*

Compound activity (PubChem BioAssay)
